Measured values from ChEMBL document CHEMBL4428081, “Selective AKR1C3 Inhibitors Potentiate Chemotherapeutic Activity in Multiple Acute Myeloid Leukemia (AML) Cell Lines” (ACS Med Chem Lett, 2016).
pIC50: −log10 of the molar value. Active and inactive are the calls of the source. The calls are words filed in the database; no cut-off is given here.

Columns and labels:
HL-60 [1] = assay: Downregulation of AKR1C3 expression in human HL60 cells at 1 to 10 uM after 72 hrs by Western blot analysis; type: functional, cell-based
Method in brief: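 KG1a and HL-60 cells were incubated with inhibitor at 1, 5 and 10 μM. AKR1C3 expression levels were determined after 48 h and 72 h incubation.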

[2] = biological target: T1, Aldo-keto reductase family 1 member C3 (Homo sapiens) (UniProt P42330); assay: Inhibition of AKR1C3 in human KG1a cells assessed as potentiation of etoposide-induced cytotoxicity by measuring reduction in cell viability at 0.1 uM coincubated with etoposide at 1 uM after 72 hrs by MTS assay; type: cell-based
T1 sequence (whole entry): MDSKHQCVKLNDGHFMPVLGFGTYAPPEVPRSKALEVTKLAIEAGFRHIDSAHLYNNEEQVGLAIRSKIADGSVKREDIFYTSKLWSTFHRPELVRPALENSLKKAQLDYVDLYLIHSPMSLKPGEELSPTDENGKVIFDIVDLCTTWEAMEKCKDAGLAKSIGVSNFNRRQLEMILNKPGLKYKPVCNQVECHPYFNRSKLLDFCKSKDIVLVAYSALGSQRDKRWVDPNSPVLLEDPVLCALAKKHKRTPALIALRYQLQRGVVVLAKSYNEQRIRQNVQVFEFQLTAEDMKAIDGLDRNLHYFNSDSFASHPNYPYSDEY
Method in brief: (§1)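 HL-60 or KG1a cells were coincubated with inhibitor and etoposide for 72 h, then cell viability was read. Values are mean ± SD (n = 6). Treatments were compared with control by two-tailed t test.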

[3] = biological target: T1, Aldo-keto reductase family 1 member C3 (Homo sapiens); assay: Inhibition of AKR1C3 in human HL60 cells assessed as potentiation of etoposide-induced cytotoxicity by measuring reduction in cell viability pre-treated with 0.1 to 1 uM compound for 24 hrs followed by 1 uM etoposide exposure for additional 72 hrs by MTS assay; type: cell-based
HL-60 [4] = assay: Cytotoxicity against human HL60 cells assessed as reduction in cell viability at 0.1 to 1 uM at 72 hrs by MTS assay; type: functional
Method in brief: (§2)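 HL-60 human acute promyelocytic leukemia cells exposed to AKR1C3 inhibitor alone, with no chemotherapeutic, over a range up to 100 μM. Lower working range was 0.1–1 μM. Read-out was cell viability relative to untreated control.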

KG-1a [5] = assay: Cytotoxicity against human KG1a cells expressing AKR1C3 assessed as reduction in cell viability at 1 uM at 72 hrs by MTS assay; type: functional
[6] = biological target: T1, Aldo-keto reductase family 1 member C3 (Homo sapiens); assay: Inhibition of AKR1C3 in human HL60 cells assessed as potentiation of etoposide-induced cytotoxicity by measuring reduction in cell viability at 0.1 uM coincubated with etoposide at 1 uM after 72 hrs by MTS assay (reference value: 40%); type: cell-based; method in brief: as §1
HL-60 [7] = assay: Cytotoxicity against human HL60 cells assessed as reduction in cell viability at 50 uM at 72 hrs by MTS assay; type: functional, cell-based; method in brief: as §2
[8] = biological target: T1, Aldo-keto reductase family 1 member C3 (Homo sapiens); assay: Inhibition of AKR1C3 in human HL60 cells assessed as potentiation of etoposide-induced cytotoxicity by measuring reduction in cell viability at 0.1 uM coincubated with etoposide at 0.5 uM after 72 hrs by MTS assay (reference value: 20%); type: cell-based; method in brief: as §1
[9] = biological target: Aldo-keto reductase family 1 member C3 (Homo sapiens, UniProt P42330); assay: Inhibition of recombinant N-terminal His-tagged AKR1C3 (unknown origin) assessed as rate of change of pyridine nucleotide absorbance in presence of NADPH
Homo sapiens = species on record: Homo sapiens; assay: Selectivity ratio of IC50 for recombinant AKR1C2 (unknown origin) to IC50 for recombinant AKR1C3 (unknown origin)
[10] = biological target: Aldo-keto reductase family 1 member C2 (Homo sapiens, UniProt P52895); assay: Inhibition of recombinant AKR1C2 (unknown origin) assessed as reduction in S-tetralol catalyzed oxidation in presence of NADPH by fluorescence assay
HL-60 [11] = assay: Cytotoxicity against human HL60 cells assessed as reduction in cell viability up to 100 uM at 72 hrs by MTS assay; type: functional, cell-based; method in brief: as §2
KG-1a [12] = assay: Cytotoxicity against human KG1a cells expressing AKR1C3 assessed as reduction in cell viability at >25 uM at 72 hrs by MTS assay; type: functional, cell-based

Aldo-keto reductase family 1 member C2, sequence (P52895 whole entry): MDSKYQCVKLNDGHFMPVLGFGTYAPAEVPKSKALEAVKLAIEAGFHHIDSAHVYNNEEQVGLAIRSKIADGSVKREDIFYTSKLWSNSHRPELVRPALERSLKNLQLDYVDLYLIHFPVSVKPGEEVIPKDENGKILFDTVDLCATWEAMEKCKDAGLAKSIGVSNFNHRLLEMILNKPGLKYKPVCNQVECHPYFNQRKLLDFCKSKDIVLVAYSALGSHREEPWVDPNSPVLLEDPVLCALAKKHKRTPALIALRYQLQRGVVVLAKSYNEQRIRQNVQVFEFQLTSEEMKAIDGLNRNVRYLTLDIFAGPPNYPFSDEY

Structure (SMILES) | Activity (HL-60 [1]) | Activity [2] [%] | Activity [3] [%] | Activity (HL-60 [4]) [%] | Activity (KG-1a [5]) [%] | Activity [6] [%] | Activity (HL-60 [7]) | Activity [8] [%] | pIC50 [9] | Ratio IC50 (Homo sapiens) | pIC50 [10] | Activity (HL-60 [11]) | Activity (KG-1a [12])
CC(C)=CCc1ccc(/C=C/C(=O)O)cc1NC(=O)CCc1ccccc1 | Active | 40 | 80 to 95 | 8 | 20 | 52 | Active | 45 | – | – | – | – | –
CC(=O)O[C@]1(C(C)=O)CC[C@H]2[C@@H]3C[C@H](C)C4=CC(=O)CC[C@]4(C)[C@H]3CC[C@@]21C [MEDROXYPROGESTERONE ACETATE] | – | – | – | – | – | – | – | – | 5.60 | 0.66 | 5.40 | – | –
CC(C)=CCc1ccc(/C=C/C(=O)O)cc1OC(=O)CCc1ccccc1 | – | 54 | 80 to 95 | – | – | 80 | – | – | – | – | – | inactive | Active
